Shown are actives, neighbours in structure and some others; about 2.7% of the full set was active somewhere.
F508del corr – CFTR F508del correction in bronchial cells; CFBE cells, YFP halide quenching; stimulated with forskolin plus potentiator P3; % fluorescence drop versus neutral controls; activity (quench increase), % at 7.58 µM; 350,000 compounds, 0.36% hits; AID 720511;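 active = mean added fluorescence quench of at least 8% versus neutral control, with both replicates also reaching 8%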;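 also: cells transiently co-express mutant CFTR-F508del with the halide-sensitive YFP; corrector assay measuring rescue of mutant channel to the surface after 24 h compound exposure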
FGF22 binding – shifts melting point of recombinant human FGF22; Q9HCT0; recombinant FGF22 thermal shift, SYPRO orange fluorescence; percent of sucrose octasulfate shift, DMSO zero; activity (Tm shift, normalised), % at 9.99 µM; 340,000 compounds, 1.5% hits;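 active = mean Tm shift, scaled 0 neutral to 100 positive control, at about 1.3% or above, every replicate too, limit read from the data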
Target sequence (Q9HCT0 whole entry, looked up): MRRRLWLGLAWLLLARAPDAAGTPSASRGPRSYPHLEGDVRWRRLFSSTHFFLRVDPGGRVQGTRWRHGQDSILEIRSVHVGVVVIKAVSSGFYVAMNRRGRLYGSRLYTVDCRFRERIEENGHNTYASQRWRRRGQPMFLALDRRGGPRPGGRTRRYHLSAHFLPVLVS
E-selectin induc – induces E-selectin expression in human endothelial cells; P16581; HUVEC E-selectin immunofluorescence imaging; normalized: neutral wells 0, TNF-alpha wells 100; activation, % at 7.58 µM; 260,000 compounds, 0.37% hits;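 active = mean E-selectin-positive cell signal at least 10% of the positive control, reached in at least 60% of replicates, without over 20% cell loss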
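System: HUVEC / Compound: single concentration / Signal: immunofluorescence imaging / Read-out: percent E-selectin-positive cells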
Env fusion inh – blocks HIV Env-driven cell-cell fusion; AID 651610; inhibition, % at 12.3 µM; 360,000 compounds, 1.1% hits; HeLa-JRFL Env/CEM21 cell fusion, luciferase;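 active = mean replicate inhibition score of at least 50 and every replicate individually at or above 50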;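 also: 0% = plate neutral controls and 100% = maraviroc near 300 nM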
S100A4 inh HTS – S100A4-myosin IIA interaction inhibition; S100A4/TAMRA-MyoIIA peptide fluorescence polarization; inhibition, % at 10.7 µM; 360,000 compounds, 0.14% hits; AID 652163;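 active = mean inhibition of at least 70% across replicates, with every replicate also reaching that level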
Target sequence (P26447 whole entry, looked up): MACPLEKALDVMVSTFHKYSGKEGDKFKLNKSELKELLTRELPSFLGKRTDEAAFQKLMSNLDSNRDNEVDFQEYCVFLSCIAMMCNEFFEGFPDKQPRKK
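Test system: S100A4 monomer protein. Medium: HEPES buffer with Ca2+, pH 7.2. Reagent: fluorescent myosin IIA peptide, 5 nM. Compound dosing: single-point compound testing. Timing: 5 min between mix addition and reading. Benchmarks: DMSO neutral and TFP positive wells.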
The depositor's hits bear a star; [ ] = remark or other dose.

How did O=C(Nc1cccc2[nH]ncc12)c1ccc(F)cc1 do in these assays?
Env fusion inh: 73.8*

How did C[C@H](CO)N1C[C@H](C)[C@H](CN(C)Cc2ccc3c(c2)OCO3)OCCCC[C@H](C)Oc2ccc(NC(=O)Nc3ccc(C(F)(F)F)cc3)cc2C1=O do in these assays?
F508del corr: 2; FGF22 binding: -1; E-selectin induc: 0; Env fusion inh: 61*[16.7 µM]; S100A4 inh HTS: 2

Results for O=C(NCc1ccccc1)C1CCN(S(=O)(=O)N2CCOCC2)CC1 ?
Env fusion inh: -44

Results for N/C(=N\OC(=O)C1CCCCC1)c1ccncc1 ?
FGF22 binding: 43*; Env fusion inh: 0; S100A4 inh HTS: 2

Results for C[C@@H]1CN([C@H](C)CO)C(=O)c2cc(C#CC3(O)CCCC3)cnc2O[C@@H]1CN(C)C(=O)CC1CC1 ?
F508del corr: -1; FGF22 binding: 1; E-selectin induc: 0; Env fusion inh: -7[16.7 µM]; S100A4 inh HTS: 4

Results for COc1ccc(NC(=O)C2CC(=O)N=C(N)S2)cc1 (configuration not stated) ?
F508del corr: -1; FGF22 binding: 43*; Env fusion inh: -32; S100A4 inh HTS: 3

Results for O=S(=O)(c1ccccc1)N1CC[C@@H]2[C@H](CO)Nc3ccc(-c4ccccc4F)cc3[C@@H]21 ?
F508del corr: 1; E-selectin induc: 0

Results for C[C@@H]1CN([C@H](C)CO)C(=O)c2cc(NC(=O)Nc3ccc(C(F)(F)F)cc3)ccc2O[C@@H](C)CCCCO[C@H]1CN(C)Cc1ccc2c(c1)OCO2 ?
F508del corr: 1; FGF22 binding: -1; E-selectin induc: 1; Env fusion inh: inconclusive; S100A4 inh HTS: -1

What do the screens show for `C[C@@H]1CN([C@@H](C)CO)C(=O)c2cc(C#Cc3cccc(F)c3)cnc2O[C@@H]1CN(C)Cc1ccccn1`?
F508del corr: 7; FGF22 binding: 0; E-selectin induc: 0; Env fusion inh: 16[16.7 µM]; S100A4 inh HTS: -12

How did CCOc1cc(/C=C\c2nc(O)c([N+](=O)[O-])c(=O)[nH]2)ccc1OC(C)C do in these assays?
F508del corr: -1; FGF22 binding: 0; E-selectin induc: 0; Env fusion inh: 7; S100A4 inh HTS: -1

What do the screens show for `COc1cc(C(O)CO)ccc1OS(=O)(=O)O` (configuration not stated)?
F508del corr: 10.0*; FGF22 binding: 0; E-selectin induc: 1; Env fusion inh: 30; S100A4 inh HTS: -5

Results for COc1ccc(S(=O)(=O)N2CCC(C(=O)NCc3ccccc3)CC2)cc1OC ?
F508del corr: 3; FGF22 binding: 43*; E-selectin induc: 0; Env fusion inh: 15; S100A4 inh HTS: -2

Results for COCCNC(=O)C[C@H]1CC[C@@H](NC(=O)NC2CCCC2)[C@H](CO)O1 ?
F508del corr: -1; FGF22 binding: 0; E-selectin induc: 0; Env fusion inh: 4[16.7 µM]; S100A4 inh HTS: -5

Results for C[C@H](NC(=O)C1CCN(S(=O)(=O)c2ccccc2)CC1)C(=O)NC1CC1 ?
F508del corr: -2; FGF22 binding: 43*; E-selectin induc: 0; Env fusion inh: 7; S100A4 inh HTS: 1

What do the screens show for `N/C(=N\OC(=O)c1cccc(Cl)c1)c1ccncc1`?
F508del corr: 2; FGF22 binding: 45*; Env fusion inh: -47; S100A4 inh HTS: -9

How did CCCNC(=O)Nc1ccc2c(c1)OC[C@H](C)N(CCC)C[C@@H](C)[C@H](OC)CN(C)C2=O do in these assays?
F508del corr: 0; FGF22 binding: 0; E-selectin induc: 0; Env fusion inh: 2[16.7 µM]; S100A4 inh HTS: -1

What do the screens show for `CCCN1C(=O)/C(=C/c2c(NCCCOCC)nc3c(C)cccn3c2=O)SC1=S`?
Env fusion inh: -19

How did Cc1c(O)ccc2c(-c3ccccc3)cc(=O)oc12 do in these assays?
F508del corr: -1; FGF22 binding: 0; Env fusion inh: 33; S100A4 inh HTS: -13

Results for COc1cccc(/C=N/Nc2ccc(C(=O)O)cc2)c1O ?
F508del corr: -2; FGF22 binding: 42; Env fusion inh: 86*; S100A4 inh HTS: 5

How did Cc1ccnc(NC(=O)c2ccc(Cl)c(NC(=O)CCc3ccccc3)c2)c1 do in these assays?
F508del corr: 1; E-selectin induc: 2; Env fusion inh: 0; S100A4 inh HTS: -5

What do the screens show for `N#Cc1ccc(-c2ccc([C@@H]3[C@@H](CO)N4C(=O)CN(C(=O)C5CC5)C[C@H]34)cc2)cc1`?
F508del corr: 0; E-selectin induc: 0; S100A4 inh HTS: 83*

Results for C=CCc1cc(/C=C/c2nc(O)c([N+](=O)[O-])c(=O)[nH]2)cc(OC)c1O ?
F508del corr: -1; FGF22 binding: 43*; Env fusion inh: -3; S100A4 inh HTS: 3

What do the screens show for `Cc1ccc2c(c1)nc(-n1nc(C)cc1C)c1nnnn12`?
F508del corr: 0; FGF22 binding: 43*; E-selectin induc: 0; Env fusion inh: -1; S100A4 inh HTS: 10

How did O=C(N[C@@H]1CC[C@@H](CCn2cc(C3CCCCC3)nn2)O[C@@H]1CO)c1cccnc1 do in these assays?
F508del corr: 2; FGF22 binding: 0; E-selectin induc: 0; Env fusion inh: -4[16.7 µM]; S100A4 inh HTS: -1

How did CO[C@H]1CN(C)C(=O)c2cc(NS(=O)(=O)c3cn(C)cn3)ccc2OC[C@@H](C)N(CC2CC2)C[C@H]1C do in these assays?
F508del corr: 3; FGF22 binding: 0; E-selectin induc: 0; Env fusion inh: -8[16.7 µM]; S100A4 inh HTS: 0

What do the screens show for `COc1ccc(CCNc2oc(-c3cccc4ccccc34)nc2P(=O)(OC)OC)cc1OC`?
FGF22 binding: 0; E-selectin induc: 0; Env fusion inh: 69*; S100A4 inh HTS: -4

Results for C[C@H]1CN([C@@H](C)CO)C(=O)Cc2cc(NC(=O)c3ccncc3)ccc2O[C@H]1CN(C)CC1CC1 ?
F508del corr: -5; FGF22 binding: 0; E-selectin induc: 0; Env fusion inh: -2[16.7 µM]; S100A4 inh HTS: -16

What do the screens show for `COc1cc2c3c(c1OC)-c1cc4c(cc1CC3(C#N)N(C(=O)c1ccccc1)CC2)OCO4` (configuration not stated)?
F508del corr: 1; FGF22 binding: 43*; E-selectin induc: 0; Env fusion inh: -12; S100A4 inh HTS: -5

Results for COc1ccc(N2C(=O)C(CN3CCN(C)CC3)C2c2ccccc2)cc1 (configuration not stated) ?
F508del corr: -1; FGF22 binding: 44*; Env fusion inh: 10; S100A4 inh HTS: -2

What do the screens show for `CCCCC(=O)Nc1cccc(C(C)O)c1` (configuration not stated)?
F508del corr: 2; FGF22 binding: 43*; E-selectin induc: 2; Env fusion inh: -1; S100A4 inh HTS: 6

What do the screens show for `O=C(C[C@@H]1CC[C@@H](NC(=O)Nc2ccc(C(F)(F)F)cc2)[C@H](CO)O1)NCc1ccccn1`?
F508del corr: 2; FGF22 binding: 0; E-selectin induc: 1; Env fusion inh: -3[16.7 µM]; S100A4 inh HTS: -3
